ERAP1 HTS inh: human ERAP1 aminopeptidase inhibitors, primary screen, biochemical, single point, plate reader | AID 652197, 2013 | hit rate 0.15% among 340,000 | recombinant ERAP1, Leu-AMC fluorescence, 60 min | Endoplasmic reticulum aminopeptidase 1 (Homo sapiens), Q9NZ08 | inhibition, % at 10.7 µM;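 active = mean replicate inhibition of at least 30%, or all replicates individually reaching that 30% level; inactive = mean below 30% and not every replicate reaching it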;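 also: 0% = neutral control wells and 100% = L-leucinethiol positive control wells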
FN deposition inh: inhibitors of fibronectin matrix deposition, primary screen, AH1F cells, Alexa488-fibronectin fluorescence, plate reader | AH1F fibroblasts, overnight | inhibition, % at 12.6 µM | hit rate 0.086% among 350,000;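 active = mean inhibition across replicates of 30% or more, regardless of how many single replicates reach that level; inconclusive = mean under 30% yet at least half of replicates reach 30%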;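 also: positive control wells lacked labelled fibronectin entirely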
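test system = AH1F fibroblasts assembling fluorescent fibronectin matrix | quantity = 10000 AH1F cells per well | buffer or medium = DMEM plus 2% serum, read in PBS | doses = single dose, pinned | incubation = 1 h cell attachment, overnight exposure to compound and label | detection = fluorescence at 485 nm excitation, 525 nm emission | read-out basis = inhibition from reduced deposited-fibronectin fluorescence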
PGC1a acetyl inh: inhibitors of PGC1a acetylation signal, primary screen, cell-based, U2OS, AlphaScreen, inhibitor mode; hit rate 0.17% among 350,000; inhibition, % at 15.6 µM; AlphaScreen anti-acetyl-lysine; with virally co-expressed GCN5 acetyltransferase; AID 651687, 2012;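 active = every replicate shows inhibition of at least 40%; inconclusive = mean inhibition at least 40% but some replicate below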;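 also: 0% = neutral control wells and 100% = positive control wells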
SIRT5 inh: SIRT5 desuccinylase inhibitors, primary screen, biochemical, fluorescence imaging, single point, set 5. NAD-dependent protein deacylase sirtuin-5, mitochondrial (Homo sapiens), Q9NXA8. Purified SirT5, succinyl-peptide AMC, trypsin-coupled fluorescence. inhibition, % at 15 µM. hit rate 1.1% among 330,000. AID 652115, 2013; in the data active = inhibition above about 15%; inconclusive = no clear call, values can overlap the other calls
Target sequence (Q9NXA8 whole entry, looked up): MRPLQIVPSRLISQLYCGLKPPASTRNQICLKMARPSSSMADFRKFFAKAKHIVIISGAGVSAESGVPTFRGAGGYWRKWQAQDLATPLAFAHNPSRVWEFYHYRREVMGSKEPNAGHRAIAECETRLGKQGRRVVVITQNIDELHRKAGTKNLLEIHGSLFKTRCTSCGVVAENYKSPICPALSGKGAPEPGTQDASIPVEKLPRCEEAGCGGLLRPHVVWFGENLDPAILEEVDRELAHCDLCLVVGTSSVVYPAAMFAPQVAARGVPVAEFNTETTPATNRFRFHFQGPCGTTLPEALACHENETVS
FGF22 binding: binders of human FGF22 protein, primary screen, FGF22 synaptogenesis inhibitor project, biophysical, thermal shift, single point. Fibroblast growth factor 22 (Homo sapiens), Q9HCT0. recombinant FGF22 thermal shift, SYPRO orange fluorescence; percent of sucrose octasulfate shift, DMSO zero. activity (Tm shift, normalised), % at 9.99 µM. hit rate 1.5% among 340,000. AID 651658, 2012;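 active = mean Tm shift, scaled 0 neutral to 100 positive control, at about 1.3% or above, every replicate too, limit read from the data; inconclusive = no clear call, values can overlap the other calls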
Target sequence (Q9HCT0 whole entry, looked up): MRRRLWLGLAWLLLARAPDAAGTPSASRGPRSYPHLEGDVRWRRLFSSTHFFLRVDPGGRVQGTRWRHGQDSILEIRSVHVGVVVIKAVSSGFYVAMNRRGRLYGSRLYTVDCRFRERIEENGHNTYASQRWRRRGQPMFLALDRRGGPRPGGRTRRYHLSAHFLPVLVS
An asterisk follows results filed as active; ? = inconclusive; nt = no result shown. Only some compounds are listed: those with a hit (about 2.2% of all), similar ones and a draw of the others.

SMILES	ERAP1 HTS inh	FN deposition inh	PGC1a acetyl inh	SIRT5 inh	FGF22 binding
C[C@H]1CN([C@@H](C)CO)C(=O)c2cc(NC(=O)Cn3cnnn3)ccc2O[C@@H]1CN(C)S(=O)(=O)c1ccc(F)cc1	3	-3	0	31*	0
COc1ccc(C(=O)C2CCCN(C(=O)c3cccs3)C2)cc1F (stereo not given)	-3	5	-17	1	43
Cc1ccc(S(=O)(=O)N2C[C@H]3[C@H]4C(=O)N(c5ccccc5)C(=O)[C@H]4C[C@H](OC(=O)NCc4ccccc4)[C@@]3(O)C2)cc1	-3	3	3	22*	43*
COCC(=O)Nc1ccc2c(c1)[C@H]1C[C@@H](CC(=O)NCc3ccccc3OC)O[C@@H](CO)[C@H]1O2	-1	-1	-3	0	0
COc1cc(OC)cc(C(=O)N[C@@H](CCSC)c2nc3ccccc3[nH]2)c1	-1	-6	nt	1	43*
C[C@H]1CN(C)C(=O)c2cc(N)ccc2O[C@@H]1CN(C)C	nt	-8	nt	nt	nt
COc1ccc(CN(C)Cc2c(O)ccc3cc(Br)ccc23)cc1OC	4	-8	30	1	1.7*
O=C(Cc1ccccc1)N1CCN(C(=O)c2ccc([N+](=O)[O-])cc2)CC1	-3	7	nt	0	45*
C[C@@H]1CCCCO[C@H](CN(C)CC2CCCCC2)[C@H](C)CN([C@H](C)CO)C(=O)c2cc(NC(=O)Nc3cccc4ccccc34)ccc2O1	-3	nt	-17	1	1.3*
CCN1CCN(CCCNC(=O)CCc2nc(-c3ccc(OC)cc3)no2)CC1	-3	4	nt	0	43*
Cc1noc(C)c1NC(=O)Nc1ccc2c(c1)C(=O)N([C@H](C)CO)C[C@@H](C)[C@H](CN(C)S(=O)(=O)c1ccccc1)O2	nt	nt	1	nt	nt
C[C@H](O)C#Cc1ccc2c(c1)O[C@@H](CN(C)Cc1ccc(-c3ccccc3)cc1)[C@@H](C)CN([C@H](C)CO)S2(=O)=O	-4	nt	8	23*	0
C[C@H]1CN([C@@H](C)CO)C(=O)Cc2cc(NC(=O)c3ccncc3)ccc2O[C@@H]1CN(C)C(=O)Nc1ccc2c(c1)OCO2	1	nt	10	0	0
O=C1CC2(CCCCC2)Oc2ccccc21	8	-13	1	31*	0
OC[C@@H]1[C@H](c2ccccc2)C2(CN(Cc3nccs3)C2)N1Cc1cccnc1	4	nt	-6	20*	0
O=C(O)c1c(-c2ccccc2)c(-c2ccccc2)nc2ccccc12	-3	2	-5	1	43*
Cc1ccccc1-c1ccc([C@@H]2[C@@H](CO)N3CCCCN(S(=O)(=O)c4ccc(F)cc4)C[C@H]23)cc1	nt	nt	-5	nt	nt
Cc1ncc([N+](=O)[O-])n1CCOC(=O)Nc1ccc([N+](=O)[O-])cc1	0	7	nt	-3	43*
O=C(O)C1C=CC(C(=O)O)c2ccccc21 (stereo not given)	1	-9	nt	nt	44*
CN(C)c1cccc(-c2csc(N3CCC(C(N)=O)CC3)n2)c1	1	-3	-15	1	0
c1ccc(-c2cc3c(N4CCN(c5ncccn5)CC4)ncnc3s2)cc1	-4	-9	1	-9	44*
CCCNC(=O)C[C@@H]1C[C@@H]2c3cc(NC(=O)C4CCC4)ccc3O[C@@H]2[C@@H](CO)O1	1	-1	-4	-4	nt
NC(=O)NCC#Cc1ccc2c(c1)[C@]1(C(=O)N2)[C@H](c2ccccc2OCCO)N2[C@H](c3ccccc3)[C@H](c3ccccc3)OC(=O)[C@H]2[C@@H]1C(=O)N1CCN(c2ncccn2)CC1	-2	nt	nt	21*	0
O=C(NCc1ccccc1F)C1CC(=O)N(Cc2ccco2)C1 (stereo not given)	-2	4	10	nt	44*
CSc1ccccc1C(=O)C1CCCN(C(=O)CCc2cccnc2)C1 (stereo not given)	10	45*	3	-3	0
SMILES	ERAP1 HTS inh	FN deposition inh	PGC1a acetyl inh	SIRT5 inh	FGF22 binding
O=C(Nc1ccc(C(=O)O)cc1)/C(=C\c1ccco1)NC(=O)c1ccc(Br)cc1	0	3	4	24*	0
O=C(COC(=O)/C=C/c1cccs1)Nc1cccc(S(=O)(=O)N2CCCC2)c1	-3	7	nt	15*	0
C[C@@H](NC(=O)[C@H]1[C@H](CO)[C@H]2Cn3c(cccc3=O)[C@H]2N1CC1CCCC1)c1ccccc1	2	-2	nt	0	1
CC1(C(=O)NS(=O)(=O)c2cccc(F)c2)CCN1C(=O)Cc1ccc(-c2ccccc2)cc1 (stereo not given)	0	nt	nt	-1	0
C[C@H](CO)N1C[C@H](C)[C@@H](CN(C)Cc2ccc(Oc3ccccc3)cc2)OCc2ccccc2-c2c(n(C)c3ccccc23)C1=O	-3	14	nt	9	nt
N/C(=N\OC(=O)c1ccc(=O)n(Cc2ccccc2)c1)c1ccccn1	4	4	nt	0	43*
COc1ccc(NC(=O)Nc2ccc3c(c2)C(=O)N([C@H](C)CO)C[C@H](C)[C@@H](CN(C)C)OCCCC[C@@H](C)O3)cc1	1	nt	5	4	0
Cc1ccc(NC(=O)CN(C)C(=O)COc2ccc(C(=O)c3ccc(F)cc3)cc2)cc1	3	-5	nt	-1	44*
O=C(C[C@@H]1C[C@@H]2c3cc(NC(=O)c4ccc5c(c4)OCO5)ccc3O[C@@H]2[C@H](CO)O1)NCc1cccc(F)c1	2	-15	-1	-3	0
CCN(CC)C(=O)c1ncn2c1C(=O)NC[C@H]2C	-4	-6	nt	-1	0
O=C(CSc1n[nH]c(=O)n1Cc1ccco1)Nc1ccccc1	nt	-6	-7	15*	1
O=C(N/N=C/c1ccc([N+](=O)[O-])cc1)c1ccccc1OCc1ccccc1	0	5	-13	-3	0
COCCNC(C)C(=O)C12CC3CC(CC(C3)C1)C2 (stereo not given)	5	nt	-6	-1	nt
Cn1c(=O)[nH]c(=O)c2c1nc(NCCCO)n2CCCc1ccccc1	0	nt	4	-3	0
C/C(=N\NC(=O)c1ccc(CN2CCOCC2)cc1)c1ccc(NC(=O)c2ccccc2)cc1	-2	9	15	-2	0
O=c1cc2oc3cc(O)c(O)cc3c(-c3ccccc3[N+](=O)[O-])c-2cc1O	-6	6	nt	16*	0
Cc1cccn2c(=O)c3cc(C(=O)NCC4CCCO4)c(=N)n(CC4CCCO4)c3nc12 (stereo not given)	82*	-3	3	-146	0
